Tests used:
[1] = target: T1, Heptosyltransferase I (HepI) (Escherichia coli, UniProt P24173); test: Kinetic characterization of inhibition mechanism; type: biochemical
Summary of the method: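 Rates at rising inhibitor levels fitted to a mixed (noncompetitive) equation with Ks, Ki and α. α marks preference for free enzyme (>1), ternary complex (<1) or neither (=1). It is judged from whether Km rises, falls or stays unchanged as inhibitor increases. ODLA acceptor was varied in the ODLA series.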

[2] = target: T1, Heptosyltransferase I (HepI); test: Inhibition of HepI catalysis with substrates ODLA and ADP-Heptose; type: biochemical

T1 sequence (P24173 whole entry): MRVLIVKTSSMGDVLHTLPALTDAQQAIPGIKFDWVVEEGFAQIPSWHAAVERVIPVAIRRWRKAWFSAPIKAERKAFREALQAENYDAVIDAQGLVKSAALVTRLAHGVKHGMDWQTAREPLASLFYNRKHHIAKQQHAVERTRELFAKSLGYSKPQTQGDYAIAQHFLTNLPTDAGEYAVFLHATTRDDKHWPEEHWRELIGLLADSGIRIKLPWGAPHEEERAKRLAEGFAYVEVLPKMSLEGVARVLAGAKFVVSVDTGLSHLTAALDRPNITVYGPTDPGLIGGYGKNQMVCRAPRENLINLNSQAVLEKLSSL

Row | SMILES | kcat ADP-Heptose ([1]; [Inhibitor] 10 μM) | kcat ODLA ([1]; [Inhibitor] 10 μM) | kcat ADP-Heptose ([1]; [Inhibitor] 100 μM) | kcat ODLA ([1]; [Inhibitor] 100 μM) | kcat ADP-Heptose ([1]; [Inhibitor] 1000 μM) | kcat ODLA ([1]; [Inhibitor] 1000 μM) | type of inhibition against ODLA ([1]; acceptor substrate ODLA varied) | α (preference for free enzyme or ES complex) ([1]; against ADP-Heptose, α<1 = prefers ES complex) | type of inhibition against ADP-Heptose ([1]; donor substrate ADP-Heptose varied) | inhibition of HepI activity (in words) [2]
1 | CCCC/C=C/CO[C@@H]1O[C@H](CO)[C@@H](O)[C@H](O)[C@H]1O [Compound 7, hexene-β-D-glucopyranoside] | 2.8 ± 0.3 s⁻¹ | 1.4 ± 0.03 s⁻¹ | 1.6 ± 0.1 s⁻¹ | 1.3 ± 0.004 s⁻¹ | 0.76 ± 0.08 s⁻¹ | 0.9 ± 0.2 s⁻¹ | uncompetitive inhibition | < 1 | noncompetitive (mixed-competitive) inhibition | 
2 | CCCCCCCCO[C@@H]1O[C@H](CO)[C@@H](O)[C@H](O)[C@H]1O [n-Octyl-β-D-glucopyranoside] |  |  |  |  |  |  |  |  |  | small degree of inhibition

Source: article PMC5885750 (Bioorganic & medicinal chemistry letters, 2018)
